Non-standard residues stand in square brackets, D forms with d. Residues, ends and D or L forms follow the SMILES beside them. ξ: configuration not given here. Aoe(9ξ) = N[C@@H](CCCCCC(=O)C1CO1)C(=O)O; dPip = O=C(O)[C@H]1CCCCN1
How the values were obtained:
Histone deacetylase 1 [1] = target: T1, Histone deacetylase 1 (Homo sapiens, UniProt Q13547); experiment: Inhibition of Histone deacetylase 1 induced acetylated histone in mammalian cells.; format: cell-based
[2] = Inhibitory activity against maize Histone deacetylase 1-B; set-up: species or system Zea mays
[3] = Inhibitory activity afgainst maize Histone deacetylase 1-A; set-up: species or system Zea mays
[4] = Fold selectivity for classIIa HDAC
Histone deacetylase HD2 = target: T2, Histone deacetylase HD2 (Zea mays, UniProt Q94F81); experiment: Tested for maize Histone deacetylase 2 inhibitory activity
T2 sequence (Q94F81 whole entry): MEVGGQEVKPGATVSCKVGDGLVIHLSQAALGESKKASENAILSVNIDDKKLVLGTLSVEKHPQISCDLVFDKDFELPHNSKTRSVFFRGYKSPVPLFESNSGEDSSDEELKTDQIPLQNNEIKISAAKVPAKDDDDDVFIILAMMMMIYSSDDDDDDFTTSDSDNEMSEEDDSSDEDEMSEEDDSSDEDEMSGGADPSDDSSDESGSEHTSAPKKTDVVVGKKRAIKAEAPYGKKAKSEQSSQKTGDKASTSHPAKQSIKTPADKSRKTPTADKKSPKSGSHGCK
Outline: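 Purified maize HD2 enzyme was incubated with compounds and [³H]-acetate pre-labeled chicken reticulocyte histones (added from a 4 mg/mL stock) for 30 min at 30 °C. The reaction was stopped with HCl/acetate, and released [³H]-acetate was extracted into ethyl acetate. The upper phase was counted by liquid scintillation. IC50 is the mean of at least three separate experiments.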

[5] = target: T3, Protein deacetylase HDAC6 (Homo sapiens, UniProt Q9UBN7); experiment: (§1) Tested for inhibition of Histone deacetylase 6 induced acetylated tubulin in mammalian cells.; format: cell-based
T3 sequence (Q9UBN7 whole entry): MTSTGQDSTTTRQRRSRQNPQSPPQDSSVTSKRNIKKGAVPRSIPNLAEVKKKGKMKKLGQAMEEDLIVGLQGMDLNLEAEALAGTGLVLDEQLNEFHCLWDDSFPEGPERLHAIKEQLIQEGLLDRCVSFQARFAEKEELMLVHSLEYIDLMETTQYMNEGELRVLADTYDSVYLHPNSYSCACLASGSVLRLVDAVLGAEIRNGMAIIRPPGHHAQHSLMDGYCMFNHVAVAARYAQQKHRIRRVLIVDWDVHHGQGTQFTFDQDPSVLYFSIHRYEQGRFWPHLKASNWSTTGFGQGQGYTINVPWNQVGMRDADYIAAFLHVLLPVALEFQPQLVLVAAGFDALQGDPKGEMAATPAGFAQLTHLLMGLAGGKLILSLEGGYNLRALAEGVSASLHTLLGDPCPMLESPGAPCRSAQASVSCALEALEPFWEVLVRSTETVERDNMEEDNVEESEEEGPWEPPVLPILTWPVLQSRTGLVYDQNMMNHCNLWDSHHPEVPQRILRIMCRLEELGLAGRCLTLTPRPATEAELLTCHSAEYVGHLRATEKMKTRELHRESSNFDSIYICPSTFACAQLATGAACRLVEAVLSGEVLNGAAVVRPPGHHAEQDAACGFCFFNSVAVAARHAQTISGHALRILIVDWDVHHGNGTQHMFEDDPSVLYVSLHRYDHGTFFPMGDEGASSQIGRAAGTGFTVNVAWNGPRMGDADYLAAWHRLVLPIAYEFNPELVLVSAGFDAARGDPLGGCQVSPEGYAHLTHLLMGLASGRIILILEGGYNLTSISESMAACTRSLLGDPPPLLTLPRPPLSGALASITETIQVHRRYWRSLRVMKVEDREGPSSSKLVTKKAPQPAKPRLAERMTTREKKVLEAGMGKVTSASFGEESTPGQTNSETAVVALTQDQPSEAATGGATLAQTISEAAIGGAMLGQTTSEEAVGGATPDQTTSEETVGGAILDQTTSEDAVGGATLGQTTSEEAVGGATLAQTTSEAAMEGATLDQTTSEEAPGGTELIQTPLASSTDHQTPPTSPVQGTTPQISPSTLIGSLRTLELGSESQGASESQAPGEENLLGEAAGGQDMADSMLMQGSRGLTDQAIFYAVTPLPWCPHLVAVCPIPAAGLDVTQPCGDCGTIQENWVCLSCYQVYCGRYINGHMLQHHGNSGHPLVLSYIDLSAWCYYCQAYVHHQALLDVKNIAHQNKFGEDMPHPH

Histone deacetylase 4 = Histone deacetylase 4 (Homo sapiens, UniProt P56524); experiment: Inhibition of Histone deacetylase 4 in mammalian cells.; format: cell-based
Chain of Histone deacetylase 4 (P56524 whole entry): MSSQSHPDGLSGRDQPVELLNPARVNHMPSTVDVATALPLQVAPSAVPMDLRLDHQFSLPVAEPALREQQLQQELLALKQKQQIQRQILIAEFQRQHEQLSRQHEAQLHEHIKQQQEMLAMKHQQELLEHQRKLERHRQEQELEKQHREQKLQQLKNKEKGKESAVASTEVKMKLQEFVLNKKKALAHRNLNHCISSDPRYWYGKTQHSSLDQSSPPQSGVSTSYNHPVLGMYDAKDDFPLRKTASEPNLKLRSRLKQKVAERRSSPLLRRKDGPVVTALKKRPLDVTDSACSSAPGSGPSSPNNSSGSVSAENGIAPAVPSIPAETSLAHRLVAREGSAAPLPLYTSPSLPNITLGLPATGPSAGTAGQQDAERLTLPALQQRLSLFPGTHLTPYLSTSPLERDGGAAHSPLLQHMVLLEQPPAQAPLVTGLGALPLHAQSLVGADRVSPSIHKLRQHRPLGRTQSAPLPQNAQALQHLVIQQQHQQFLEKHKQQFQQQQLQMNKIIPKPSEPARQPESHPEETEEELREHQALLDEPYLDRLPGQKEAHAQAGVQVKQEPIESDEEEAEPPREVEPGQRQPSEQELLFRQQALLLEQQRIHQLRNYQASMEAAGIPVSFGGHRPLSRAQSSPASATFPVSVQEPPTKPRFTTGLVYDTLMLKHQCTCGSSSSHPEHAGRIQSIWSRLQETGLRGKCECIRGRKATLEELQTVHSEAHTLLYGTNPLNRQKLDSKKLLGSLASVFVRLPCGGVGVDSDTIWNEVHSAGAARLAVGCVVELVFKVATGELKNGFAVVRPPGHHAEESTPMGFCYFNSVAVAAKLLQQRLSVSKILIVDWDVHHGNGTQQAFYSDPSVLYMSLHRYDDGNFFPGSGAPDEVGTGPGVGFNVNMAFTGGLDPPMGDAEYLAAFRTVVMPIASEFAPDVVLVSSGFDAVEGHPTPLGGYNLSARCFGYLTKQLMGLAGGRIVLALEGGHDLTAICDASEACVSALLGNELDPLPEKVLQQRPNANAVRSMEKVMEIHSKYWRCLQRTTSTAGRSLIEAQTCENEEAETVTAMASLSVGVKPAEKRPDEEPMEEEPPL

[6] = Inhibition of Histone deacetylase 4 in mammalian cells; format: cell-based
[7] = as §1; format: cell-based
Histone deacetylase 1 [8] = target: T1, Histone deacetylase 1; experiment: Inhibition of Histone deacetylase 1 induced acetylated histone in mammalian cells; format: cell-based

T1 sequence (Q13547 whole entry): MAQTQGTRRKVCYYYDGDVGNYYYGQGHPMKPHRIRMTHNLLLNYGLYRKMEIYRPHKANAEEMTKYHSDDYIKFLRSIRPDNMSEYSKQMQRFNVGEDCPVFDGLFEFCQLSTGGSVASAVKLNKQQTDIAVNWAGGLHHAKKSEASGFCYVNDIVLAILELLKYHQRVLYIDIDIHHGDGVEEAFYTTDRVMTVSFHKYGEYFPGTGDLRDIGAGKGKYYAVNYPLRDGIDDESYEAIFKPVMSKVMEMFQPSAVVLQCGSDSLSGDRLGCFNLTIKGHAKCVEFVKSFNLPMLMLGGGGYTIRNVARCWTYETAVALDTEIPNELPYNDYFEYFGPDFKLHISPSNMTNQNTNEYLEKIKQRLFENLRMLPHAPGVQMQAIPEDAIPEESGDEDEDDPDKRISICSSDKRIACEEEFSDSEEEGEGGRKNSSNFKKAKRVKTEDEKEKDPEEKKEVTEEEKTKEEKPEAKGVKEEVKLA

IC50 [2] [nM]	IC50 [3] [nM]	Fold selectivity [4]	IC50 (Histone deacetylase HD2) [nM]	Compound	further results
–	–	–	–	C/C=C1\NC(=O)[C@H]2CSSCC/C=C/[C@H](CC(=O)N[C@H](C(C)C)C(=O)N2)OC(=O)[C@H](C(C)C)NC1=O [ROMIDEPSIN]	EC50 (Histone deacetylase 1 [1]): 36000 nM
4800	500	10	10200	Cc1ccc(C(=O)/C=C/c2cc(/C=C/C(=O)NO)n(C)c2)cc1	–
–	–	–	–	C[C@@H]1NC(=O)[C@H](CCCCCC(=O)C2CO2)NC(=O)[C@H]2CCCN2C(=O)[C@H](C)NC1=O (some centres undefined)	EC50 (Histone deacetylase 1 [1]): 110 nM; EC50 [5]: 360000 nM; IC50 (Histone deacetylase 4): 0.3 nM
31400	400	78	24200	Cn1cc(/C=C/C(=O)c2cccc(Cl)c2)cc1/C=C/C(=O)NO	–
0.4	0.8	–	–	CC(/C=C/C(=O)NO)=C\[C@@H](C)C(=O)c1ccc(N(C)C)cc1 [TRICHOSTATIN]	IC50 [6]: 38 nM; EC50 [7]: 8600 nM
29400	18600	–	25200	Cn1cc(/C=C/C(=O)c2ccc(Cl)cc2)cc1/C=C/C(=O)NO	–
2500	200	12	7900	Cc1cccc(C(=O)/C=C/c2cc(/C=C/C(=O)NO)n(C)c2)c1	–
400	60	7	270	Cc1ccccc1C(=O)/C=C/c1cc(/C=C/C(=O)NO)n(C)c1	–
–	–	–	–	O=C(CCCCC[C@@H]1NC(=O)[C@H]2CCCCN2C(=O)[C@H](Cc2ccccc2)NC(=O)[C@H](Cc2ccccc2)NC1=O)C1CO1 (some centres undefined) [TRAPOXIN A] (cyclo(FF[dPip][Aoe(9ξ)]))	EC50 (Histone deacetylase 1 [8]): 820 nM; EC50 [5]: 524000 nM
–	–	–	–	C[C@@H]1NC(=O)[C@H](CCCCCC(=O)NO)NC(=O)[C@H]2CCCN2C(=O)[C@H](C)NC1=O	EC50 (Histone deacetylase 1 [1]): 1900 nM; EC50 [5]: 19000 nM; IC50 (Histone deacetylase 4): 2.7 nM
300	200	–	280	Cn1cc(/C=C/C(=O)c2ccccc2)cc1/C=C/C(=O)NO	–
1600	50	32	5200	Cn1cc(/C=C/C(=O)c2ccccc2Cl)cc1/C=C/C(=O)NO	–

Reference: ChEMBL document CHEMBL1145751, “Discovery of (aryloxopropenyl)pyrrolyl hydroxyamides as selective inhibitors of class IIa histone deacetylase homologue HD1-A” (J Med Chem, 2003)
